In ChEMBL document CHEMBL1275350, “First in class, potent, and orally bioavailable NADPH oxidase isoform 4 (Nox4) inhibitors for the treatment of idiopathic pulmonary fibrosis” (J Med Chem, 2010):

What was measured:
[1] = biological target: T1, NADPH oxidase 4 (Homo sapiens, UniProt Q9NPH5); experiment: Inhibition of human NOX4 overexpressed in T-REx-293 cell membrane assessed as ROS production by cell free assay in presence of NADPH; conditions: in the assay text read “T-REx-293 cell membrane” for “human PMN cell membrane”
T1 sequence (Q9NPH5 whole entry): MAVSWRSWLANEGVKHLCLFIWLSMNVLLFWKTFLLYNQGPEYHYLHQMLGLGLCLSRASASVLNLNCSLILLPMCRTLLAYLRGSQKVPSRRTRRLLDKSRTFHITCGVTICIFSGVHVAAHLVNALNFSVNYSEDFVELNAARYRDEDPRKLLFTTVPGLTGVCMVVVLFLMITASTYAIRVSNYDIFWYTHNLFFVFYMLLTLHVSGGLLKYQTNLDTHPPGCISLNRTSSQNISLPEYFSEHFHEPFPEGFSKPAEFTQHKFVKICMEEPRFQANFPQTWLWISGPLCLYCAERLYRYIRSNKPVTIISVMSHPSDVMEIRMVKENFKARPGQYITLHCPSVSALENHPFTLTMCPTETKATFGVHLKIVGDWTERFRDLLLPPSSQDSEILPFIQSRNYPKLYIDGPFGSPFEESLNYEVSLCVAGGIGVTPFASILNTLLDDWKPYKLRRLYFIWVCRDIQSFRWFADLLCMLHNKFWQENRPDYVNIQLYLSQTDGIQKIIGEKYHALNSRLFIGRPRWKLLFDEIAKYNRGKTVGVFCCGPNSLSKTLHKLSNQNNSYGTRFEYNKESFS
In short: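 hNOX4 T-REx-293 cells induced with tetracycline (1 μg/mL, 24 h), sonicated in sucrose/NaCl/EGTA PBS buffer pH 7.4, membranes taken from a sucrose gradient. NADPH-triggered ROS measured by Amplex Red/HRP in PBS, with compound at 1 nM–100 μM, 20 min at 37 °C. Ki by Cheng-Prusoff from ≥3 triplicate experiments.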

[2] = Intrinsic clearance in human liver microsomes assessed as per mg of protein at 0.5 uM; assay type: ADME, Microsome
In short: (§1)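 Phase I stability assay in pooled liver microsomes (human: male and female; rat: male Sprague-Dawley). Microsomes at 0.5 mg/mL final in 0.1 M phosphate pH 7.4. Compound 0.5 μM final, 0.25% DMSO. Preincubated at 37 °C, reaction started with 1 mM NADPH. Sampled at 0, 5, 15, 30 and 45 min, with a 45 min minus-NADPH control. Methanol quench with internal standard, LC/MS-MS, intrinsic clearance calculated.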

[3] = Intrinsic clearance in Sprague-Dawley rat liver microsomes assessed per mg of protein at 0.5 uM; assay type: ADME, Microsome; in short: as §1
[4] = Permeability across human Caco-2 cell membrane at 10 uM after 2 hrs; assay type: ADME, cell-based
In short: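 Caco-2 monolayers grown 20 days in DMEM, used when TEER >800 Ω·cm2. Dosed at 10 μM final in HBSS pH 6.5 with 1% DMSO, apical-to-basolateral and basolateral-to-apical. Incubated 2 h at 37 °C, both compartments sampled, LC-MS/MS with five-point calibration. Papp = (dQ/dt)/(C0A).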

[5] = Volume of distribution at steady state in Sprague-Dawley rat at 5 mg/kg, iv; assay type: ADME, organism-based; set-up: dose 5 mg/kg, route intravenous; conditions: in vivo, read-out: Vdss
In short: (§2)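 Parallel design in male rats, three per group. Group 1: 5 mg/kg iv in EDPW (10% EtOH, 10% DMA, 30% PG, 50% water). Group 2: 10 mg/kg oral in aqueous 0.5% CMC with 0.25% Tween 20. Carotid cannula blood drawn up to 24 h. Plasma measured by LC/MS/MS (LLOQ 1.00 ng/mL), noncompartmental analysis.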

[6] = AUC (infinity) in Sprague-Dawley rat at 5 mg/kg, iv; assay type: ADME, organism-based; set-up: time infinity, dose 5 mg/kg, route intravenous; conditions: plasma
In short: (§3)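 Parallel design with six male rats: three given 5 mg/kg iv in EDPW (10% EtOH, 10% DMA, 30% PG, 50% water), three given 10 mg/kg orally in aqueous 0.5% CMC with 0.25% Tween 20. Carotid cannula blood sampled up to 24 h. Plasma levels by LC/MS/MS (LLOQ 1.00 ng/mL). Noncompartmental analysis.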

[7] = AUC (infinity) in Sprague-Dawley rat at 10 mg/kg, po; assay type: ADME, organism-based; set-up: time infinity, dose 10 mg/kg, route oral; conditions: plasma; in short: as §3
[8] = Cmax in Sprague-Dawley rat at 5 mg/kg, iv; assay type: ADME, organism-based; set-up: dose 5 mg/kg, route intravenous; conditions: in vivo; in short: as §3
[9] = Tmax in Sprague-Dawley rat at 10 mg/kg, po; assay type: ADME, organism-based; set-up: dose 10 mg/kg, route oral; conditions: in vivo; in short: as §2
[10] = Clearance in Sprague-Dawley rat at 5 mg/kg, iv; assay type: ADME, organism-based; set-up: dose 5 mg/kg, route intravenous; conditions: in vivo; in short: as §3
[11] = Cmax in Sprague-Dawley rat at 10 mg/kg, po; assay type: ADME, organism-based; set-up: dose 10 mg/kg, route oral; conditions: in vivo; in short: as §3
[12] = Clearance in Sprague-Dawley rat at 10 mg/kg, po; assay type: ADME, organism-based; set-up: dose 10 mg/kg, route oral; conditions: in vivo; in short: as §3
[13] = Half life in Sprague-Dawley rat at 10 mg/kg, po; assay type: ADME, organism-based; set-up: dose 10 mg/kg, route oral; conditions: in vivo; in short: as §3
[14] = Oral bioavailability in Sprague-Dawley rat at 10 mg/kg; assay type: ADME, organism-based; conditions: in vivo; in short: as §2

| Structure (SMILES) | Ki [1] [nM] | also measured |
| --- | --- | --- |
| Cc1c2c(=O)n(-c3ccnc4cc(Cl)ccc34)[nH]c2cc(=O)n1Cc1ccccn1 | 458 |  |
| Cc1c2c(=O)n(-c3ccc(F)cc3Cl)[nH]c2cc(=O)n1Cc1ccccn1 | 235 | microsomal CLint at 0.5 µM [2]: 37.6 µL/min/mg; microsomal CLint at 0.5 µM [3]: 84.2 µL/min/mg; Papp at 2 h, 10 µM [4]: 13.4 ×10⁻⁶ cm/s |
| Cc1c2c(=O)n(-c3cccc(Cl)c3)[nH]c2cc(=O)n1C | 340 | microsomal CLint at 0.5 µM [3]: 163 µL/min/mg |
| Cc1c2c(=O)n(-c3ccc(F)cc3Cl)[nH]c2cc(=O)n1C | 213 |  |
| Cc1c2c(=O)n(-c3ccccc3Cl)[nH]c2cc(=O)n1C | 215 | microsomal CLint at 0.5 µM [3]: 49.3 µL/min/mg |
| Cc1c2c(=O)n(-c3nc4ccccc4s3)n(Cc3ccccn3)c2cc(=O)n1CC1CCOC1 (centres undefined) | > 30000 |  |
| CCOCCCn1c(C)c2c(=O)n(-c3ccccc3Cl)n(Cc3ccccn3)c2cc1=O | > 30000 |  |
| Cc1c2c(=O)n(-c3nc4ccccc4s3)[nH]c2cc(=O)n1CCc1c[nH]cn1 | 4730 |  |
| Cc1c2c(=O)n(-c3ccccc3Cl)[nH]c2cc(=O)n1CCCO | 565 |  |
| Cn1c(-c2ccccc2F)c2c(=O)n(-c3ccccc3Cl)[nH]c2cc1=O | 128 |  |
| Cc1c2c(=O)n(-c3ccccc3Cl)[nH]c2cc(=O)n1CCCC(=O)N1CCN(C)CC1 | 428 |  |
| Cc1c2c(=O)n(-c3ccccc3Cl)[nH]c2cc(=O)n1CC1CCCCC1 | 520 |  |
| Cc1c2c(=O)n(-c3ccc(OCc4ccccc4)cc3)[nH]c2cc(=O)n1C | 3060 |  |
| Cc1c2c(=O)n(-c3ccc(F)cc3)[nH]c2cc(=O)n1Cc1ccccc1 | 878 |  |
| Cc1c2c(=O)n(-c3nc(-c4ccccc4)cs3)[nH]c2cc(=O)n1C | 1950 |  |
| CC(=O)Nc1cccc(-n2[nH]c3cc(=O)n(C)c(C)c3c2=O)c1 | 328 |  |
| Cc1c2c(=O)n(C)[nH]c2cc(=O)n1Cc1ccccn1 | 387 |  |
| Cc1c2c(=O)n(-c3ccccc3Cl)[nH]c2cc(=O)n1CCN(C)C | 235 |  |
| COCCn1c(COc2ccc(F)cc2)c2c(=O)n(CCN3CCOCC3)[nH]c2cc1=O | 153 | Vd [5]: 2.95 L/kg; microsomal CLint at 0.5 µM [2]: 45.1 µL/min/mg; AUC(0-inf) [6]: 822 ng·h/mL; AUC(0-inf) [7]: 109 ng·h/mL; microsomal CLint at 0.5 µM [3]: 45.3 µL/min/mg; Cmax [8]: 4640 ng/mL; Tmax [9]: 0.25 h; clearance [10]: 109 mL/min/kg; Cmax [11]: 132 ng/mL; Papp at 2 h, 10 µM [4]: 1.4 ×10⁻⁶ cm/s; CL/F [12]: 1610 mL/min/kg; half-life [13]: 2.35 h; bioavailability [14]: 6% |
| Cc1c2c(=O)n(Cc3cc(Cl)ccc3Cl)[nH]c2cc(=O)n1Cc1ccccn1 | 218 |  |
| Cc1c2c(=O)n(-c3nc4ccccc4s3)n(Cc3ccccc3)c2cc(=O)n1CC1CCCO1 (centres undefined) | > 30000 |  |
| CN(Cc1c2c(=O)n(-c3ccccc3Cl)[nH]c2cc(=O)n1CCc1ccccn1)c1ccccc1 | 172 |  |
| Cc1c2c(=O)n(-c3ccccc3)n(Cc3ccc(F)cc3)c2cc(=O)n1CCc1c[nH]c2ccccc12 | > 30000 |  |
| COc1cccc(N2CCN(Cc3c4c(=O)n(-c5ccccc5Cl)[nH]c4cc(=O)n3C)CC2)c1 | 65 | microsomal CLint at 0.5 µM [2]: 57.9 µL/min/mg; microsomal CLint at 0.5 µM [3]: 121 µL/min/mg |
| Cc1c2c(=O)n(-c3nc4ccccc4s3)n(Cc3ccccc3Cl)c2cc(=O)n1N1CCOCC1 | > 30000 |  |
| Cc1c2c(=O)n(-c3ccccc3)[nH]c2cc(=O)n1Cc1ccc2c(c1)OCO2 | 5440 |  |
| Cc1c2c(=O)n(-c3nc4ccccc4s3)[nH]c2cc(=O)n1Cc1ccc(C(=O)O)cc1 | 4220 |  |
| Cc1c2c(=O)n(-c3cccc(C#N)c3)[nH]c2cc(=O)n1C | 293 |  |
| Cc1c2c(=O)n(-c3nc4ccccc4s3)[nH]c2cc(=O)n1N1CCOCC1 | 1210 |  |
